The source of these data is ChEMBL document CHEMBL2176974, “A bactericidal guanidinomethyl biaryl that alters the dynamics of bacterial FtsZ polymerization” (J Med Chem, 2012).

One assay has as its system Streptococcus pyogenes. In words: Antimicrobial activity against Streptococcus pyogenes Strep A ATCC 19615 incubated for 24 hrs by broth microdilution method. It is filed as functional. To be noted: Strep A ATCC 19615, 24 h. Summed up: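 CLSI broth microdilution. Log-phase bacteria at 10⁵ CFU/mL were exposed to 2-fold serial dilutions (64 to 0.016 μg/mL) in cation-adjusted Mueller-Hinton broth, 5% defibrinated sheep blood added for Streptococcus. Incubated aerobically 24 h at 37 °C. Growth read as OD600; MIC taken as the lowest concentration giving 90% growth inhibition.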

The subject of assay [1] is T1, Cell division protein FtsZ (Staphylococcus aureus), P0A031 [G196A].
T1 sequence (whole entry): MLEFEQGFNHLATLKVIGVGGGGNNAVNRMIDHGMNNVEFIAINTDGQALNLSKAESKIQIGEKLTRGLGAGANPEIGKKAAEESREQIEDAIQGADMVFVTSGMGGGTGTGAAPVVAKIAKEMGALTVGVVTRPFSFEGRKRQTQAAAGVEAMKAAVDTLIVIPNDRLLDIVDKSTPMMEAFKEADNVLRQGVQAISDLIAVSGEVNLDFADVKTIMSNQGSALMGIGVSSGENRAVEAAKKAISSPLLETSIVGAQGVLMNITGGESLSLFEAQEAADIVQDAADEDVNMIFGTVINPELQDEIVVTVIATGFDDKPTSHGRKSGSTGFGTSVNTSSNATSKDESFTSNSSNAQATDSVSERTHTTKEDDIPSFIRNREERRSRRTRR
In words: Binding affinity to Staphylococcus aureus FtsZ G196A mutant self-polymerization at 10 ug/mL by microtiter plate-based light scattering assay.

Assay [2] deals with T2, Cell division protein FtsZ (Staphylococcus aureus), P0A031 [I228R].
T2 sequence (whole entry): T1 sequence (whole entry) with A196G, I228R
Kind of assay: Binding affinity to Staphylococcus aureus FtsZ I228R mutant self-polymerization at 10 ug/mL by microtiter plate-based light scattering assay.

The test system of assay [3] is T3, Cell division protein FtsZ (Staphylococcus aureus), P0A031 [E185A].
T3 sequence (whole entry): T1 sequence (whole entry) with E185A, A196G
In words: Binding affinity to Staphylococcus aureus FtsZ E185A mutant self-polymerization at 10 ug/mL by microtiter plate-based light scattering assay.

In assay [4] the target is Cell division protein FtsZ (Staphylococcus aureus, UniProt P0A031, E185A). In words: Binding affinity to Staphylococcus aureus FtsZ E185A mutant expressed in Escherichia coli BL21 (DE3) at 25 degC by fluorescence anisotropy assay. An outline of the steps: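 Purified SaFtsZ mutant protein (0–25 μM) mixed with 5 μM compound in 50 mM Tris·HCl pH 7.4, 50 mM KCl, 2 mM magnesium acetate. After 5 min at 25 °C, steady-state fluorescence anisotropy read at excitation 245 / emission 318 nm, G-factor corrected, triplicate. Kd from nonlinear least-squares fit.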

In the next assay the test system is Enterococcus faecalis. In words: Binding affinity to Enterococcus faecalis FtsZ at 40 um by fluorescence anisotropy BoGTPgammaS competition assay. An outline of the steps: (§1)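 Competition with fluorescent BoGTPγS. BoGTPγS (1 μM final) was mixed with 5 μM FtsZ and compound or unlabeled GTP at 0–40 μM. Buffer was 50 mM Tris·HCl pH 7.4, 50 mM KCl, 2 mM magnesium acetate. After 5 min at 25 °C, anisotropy was read at excitation 488 nm and emission 510 nm, in triplicate and averaged.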

For assay [5], the target named is T4, Cell division protein FtsZ (Escherichia coli K-12) (UniProt P0A9A6).
T4 sequence (whole entry): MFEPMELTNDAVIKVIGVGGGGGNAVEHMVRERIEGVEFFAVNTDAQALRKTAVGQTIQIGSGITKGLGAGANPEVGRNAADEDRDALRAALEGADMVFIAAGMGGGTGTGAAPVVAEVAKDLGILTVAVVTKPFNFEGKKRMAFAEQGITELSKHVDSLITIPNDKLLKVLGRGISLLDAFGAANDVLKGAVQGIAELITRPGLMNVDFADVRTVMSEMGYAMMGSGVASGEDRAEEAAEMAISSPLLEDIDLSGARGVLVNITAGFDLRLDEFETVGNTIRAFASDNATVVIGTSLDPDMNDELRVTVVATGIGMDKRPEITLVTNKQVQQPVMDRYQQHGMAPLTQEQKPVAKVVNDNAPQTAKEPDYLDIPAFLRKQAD
Kind of assay: Binding affinity to Escherichia coli FtsZ at 40 uM by fluorescence anisotropy BoGTPgammaS competition assay. An outline of the steps:
as §1

Assay [6] addresses T5, Cell division protein FtsZ (Staphylococcus aureus) (UniProt P0A031).
T5 sequence (whole entry): T1 sequence (whole entry) with A196G
In words: Stimulation of Staphylococcus aureus FtsZ self-polymerization by microtiter plate-based light scattering assay.

Structures are written as SMILES. Positions count from the first letter of the chain named. ≈ marks a conversion by molar mass, not a printed value. Calls of active or inactive are those of the source. The rule behind the calls is not given here.

`CC(C)(C)c1ccc(-c2cccc(CNC(=N)N)c2)cc1` came in with an MIC in the assay with Streptococcus pyogenes of 2 µg/mL (≈ 7.11 µM). Also, the result in assay [1] and in assay [2] was Active. For the same molecule, the result (in assay [3]; with Enterococcus faecalis; in assay [5]) was inactive. Binding in assay [4] was put at a Kd of 38.3 µM. Also, the Activity entry in assay [6] was “Dose-dependent effect”.
